Laboratory results published in ChEMBL document CHEMBL4513216, “Probing the Open Global Health Chemical Diversity Library for Multistage-Active Starting Points for Next-Generation Antimalarials” (ACS Infect Dis, 2020).

Test: Toxicity liver stage against HepG2, at 10uM
Type: cell-based
Parameters: test concentration 10 uM, cell line HepG2-A16-CD81EGFP
Details: human, HepG2-A16-CD81EGFP cells; read-out: INHIBITION
How it was run: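 Uninfected HepG2-A16-CD81EGFP cells, 3 × 10^3 per well, 1536-well, plated on prespotted compound at 10 μM final, parasite-free screening media added to match infected plates; puromycin 10 μM positive, DMSO 0.5% negative; run in parallel with 48 h PbLuc assay at 37 °C, 5% CO2; viability by CellTiter-Glo luminescence, normalized to controls.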

Compound	cytotoxicity at 10 µM [%]
COc1cc(C2CC(=O)Nc3c2cnn3C)ccc1O (configuration not stated)	45.5
O=C1CC(NS(=O)(=O)c2cccc(F)c2)CN1 (configuration not stated)	-5.89
CN(C)c1cccc(C(=O)N2CCCSCC2CN2CCCC2)c1 (configuration not stated)	7.03
CCC(CNC(=O)C1CCC1)(OC)c1ccccc1 (configuration not stated)	1.95
CCNC(=O)NCC(CC)(OC)c1ccccc1 (configuration not stated)	2.05
NC(=O)C1CCN(C(=O)CCn2ccc3ccc(Br)cc32)CC1	-5.85
CCc1ccccc1NC(=O)N1CCn2cnc(COC)c2C1	-11.8
COc1cc2cc(C(=O)NCCC(=O)O)n(C)c2c(OC)c1OC	4.76
Cc1nc(C(=O)N2CCc3[nH]nc(Nc4ccccc4)c3C2)co1	6.11
CCC(=O)N1CCCCC1c1nc(O)c2c(n1)CN(S(C)(=O)=O)CC2 (configuration not stated)	5
CC1(Cc2ccc(F)cc2)Cc2cc(C(=O)NCCO)ccc2O1 (configuration not stated)	-2.89
CCc1noc(CCC(=O)N2CCC(c3ccn[nH]3)C2)n1 (configuration not stated)	6.03
Cc1ccc2c(c1)c(C)cc(=O)n2CC(=O)O	3.1
CN1C(=O)CO[C@H]2CCN(C(=O)Cc3ccc4c(c3)CCCC4)CC[C@@H]21	4.45
C[C@@]1(O)CCN(C2CCOCC2)C[C@H]1n1ccc(=O)[nH]c1=O	4
CC(C)c1ncc(CN2CCC(c3n[nH]cc3C(=O)N(C)C)C2)cn1 (configuration not stated)	2.27
CC(=O)N1CCOC(c2cncc(CCC(N)=O)n2)C1 (configuration not stated)	-2.74
c1ccc(CN2CCN(Cc3cnc(C4CCCCO4)nc3)CC2)cc1 (configuration not stated)	-1.71
Cc1nc(C)c(C(=O)N2CCCC(c3cnccn3)C2)s1 (configuration not stated)	-20.6
CS(=O)(=O)c1cn[nH]c1C1CCCCN1C(=O)c1cncs1 (configuration not stated)	-19.1
CC(NC(=O)c1cc(C(C)C)[nH]n1)C(=O)Nc1ccccc1 (configuration not stated)	10.8
CCS(=O)(=O)N1CCN(C(C)(C)CO)CC1	-2.48
N#Cc1ccc(F)c(CNc2ccc(F)cc2OCCO)c1	-1.98

Compound	cytotoxicity at 10 µM [%]
Cc1cccc(CS(=O)(=O)Cc2ccn(C)c(=O)c2)c1	2.29
CCS(=O)(=O)NC1CCCN(c2cc(C)ccc2F)C1=O (configuration not stated)	3.07
COc1ccc(CCNc2cc(-c3nc(C)no3)ccn2)cc1OC	3.39
CC(C)CN(c1cn[nH]c1)S(=O)(=O)c1cccc(C#N)c1	8.75
CC(Oc1cccc(Cl)c1)C(=O)Nc1cnn(CC(=O)NC2CC2)c1 (configuration not stated)	1.73
CCCN(CC1COc2ccccc2O1)C(=O)c1ncoc1CC (configuration not stated)	-42.2
CC(CO)NC(=O)Nc1ccc(Cl)cc1OCC(F)(F)F (configuration not stated)	5.32
COc1ccc(OC)c(CNCc2c(C)nc3sc(C)cn23)c1	7.06
COC(=O)C(C)CN(Cc1ccccc1)C(=O)CN1CCCNC1=O (configuration not stated)	0.124
COc1ccccc1N1CCCC(NC(=O)Nc2cccnc2)C1 (configuration not stated)	9.86
CNC(=O)NC(=O)CNc1cc(C(=O)OC)cc(C(F)(F)F)c1	-0.0264
COc1ccc(Cl)cc1NC(=O)CCNc1ccc(C#N)cn1	2.59
COCCN(CCC#N)S(=O)(=O)c1ccc(F)cc1F	-3.54
CCNC(=O)NC(=O)CN1CCCC1c1nc(C2CCCCC2)co1 (configuration not stated)	8.08
COc1cc(C(=O)N(C)Cc2nccn2CC(F)(F)F)ccc1C	-4.24
Cc1cc(C(=O)CN(Cc2cccnc2)CC2CCCO2)c(C)[nH]1 (configuration not stated)	-1.26
CC(NCCN1CCN(C(=O)C2CCCC2)CC1)c1ccccn1 (configuration not stated)	-2.17
COc1ccccc1C1(CNc2cc(C(=O)N(C)C)ccn2)CC1	-1.6
CCOCc1ccccc1NC(=O)NCC(C)(O)c1ccsc1 (configuration not stated)	-1.09
O=C(Nc1cc(C2CCOCC2)[nH]n1)c1cc[nH]n1	-3.43
N#Cc1ccsc1C(=O)N1CCCCC1Cn1cccn1 (configuration not stated)	3.36
CCC1c2ccccc2CCN1C(=O)c1ccnc(C(=O)OC)c1 (configuration not stated)	-2.72
O=C(Cn1cncn1)NCC1(O)CCCc2ccccc21 (configuration not stated)	-54.8

Compound	cytotoxicity at 10 µM [%]
O=C1N(CC2CC2)C(c2c[nH]nc2-c2cccnc2)NC12CCCC2 (configuration not stated)	-2.16
Cc1nc(CNC(=O)CCN2CCN(c3ccccc3)CC2)oc1C	-4.04
CCNC(=O)N(Cc1ccoc1)C1CCCCC1	-0.986
CC(C)(C)NC(=O)NC(=O)CNc1c(F)cccc1N1CCCC1	12.2
CC(C)N(C)CCNC(=O)NCc1ccccc1-n1cccn1	-7.57
CCN(CC1CN(Cc2ncc[nH]2)CCO1)c1cccnn1 (configuration not stated)	1.31
O=C1CN(Cc2nnc(-c3ccc(Br)o3)o2)CCN1	13.5
CC(C#N)CSc1ccccc1NCC(=O)Nc1ccc(F)cc1 (configuration not stated)	8.19
CC(C)(C)c1n[nH]c(C2CN(C(=O)c3csnn3)CCO2)n1 (configuration not stated)	-2.44
Cc1ccc(CCNC(=O)N2CCCC(Cc3nccn3C)C2)cn1 (configuration not stated)	-9.26
CCc1cc(NCCN2CCNC2=O)n2nc(C)c(C)c2n1	-5.81
COc1cccc(OCC2CCCN(C(=O)CCc3cc(O)no3)C2)c1 (configuration not stated)	0.611
O=C(c1ccc2c(c1)CCC2)N1CCN(c2ccc(Cl)cn2)CC1	-2.27
Cc1cc(C)n(Cc2cc(C(=O)N3CCCC3c3nccs3)n[nH]2)n1 (configuration not stated)	-5.08
O=C1NCCN(Cc2ccoc2)C1CC(=O)N1CCc2sccc2C1 (configuration not stated)	-3.45
Cc1cccc(=O)n1CCCNc1nc(N(C)C)nc2c1CCNC2	-0.545
CCC(=O)Nc1ccc(OCC(=O)N(C)C(C)c2ccon2)cc1 (configuration not stated)	5.22
CN(C)CC(=O)NC1CC(=O)N(CCc2ccccc2)C1 (configuration not stated)	-1.73
CN(CCCc1cnn(C)c1)C(=O)Nc1cccc(C#N)c1	-0.828
CNc1ncc(CN(C)C(=O)CCc2cc3n(n2)CCCNC3)cn1	-13.5
CC(C)[C@H]1CN(c2ccncc2)C[C@@H]1NC(=O)C1(C#N)CCOCC1	-9.21
COC(=O)c1cc(OCC2CCC2)cc(C(=O)N[C@H]2CCCC[C@@H]2O)c1	-2.94
CCc1ccc2nc(C)cc(C(=O)NCc3csc(N(C)C)n3)c2c1	2.64

Compound	cytotoxicity at 10 µM [%]
CC(=O)NCc1cc2n(n1)CCN(Cc1cccc(Cl)c1F)C2	7.65
O=C(NCCSc1ccccc1)[C@H]1CNC[C@H](C(=O)N2CCOCC2)C1	-1.97
CCNC(=O)N1CCC(Cc2cccc(C(N)=O)c2)C1 (configuration not stated)	2.92
CC(O)C(=O)N1CCC(c2nccn2Cc2cscn2)CC1 (configuration not stated)	0.557
CCC1CN(C(=O)c2cccc(O)c2)CCC(=O)N1Cc1ccccc1 (configuration not stated)	6.78
Cc1ccc2c(c1)c(CNC(C)Cn1nc(C)cc1C)nn2C (configuration not stated)	-10.5
COC1CCN(C(=O)Cn2cccc(C(F)(F)F)c2=O)C1 (configuration not stated)	2.23
COc1ccc(Cc2ncc3c(n2)CN(C(=O)C(C)(C)OC)C3)cc1	-1.24
CS(=O)(=O)CC(=O)N(CCN1CCOCC1)Cc1ccco1	3.11
O=C(NCC1=CCCCC1)C(c1cccnc1)N1CCOCC1 (configuration not stated)	-8.4
CCc1nc(N2CCCC(CCCOC)(C(=O)O)C2)ncc1C (configuration not stated)	3.43
CC(C)N1CCC(CC(=O)NCCc2cc(O)ncn2)CC1	6.36
CC(C)n1ccnc1CN1CCCN(C(=O)c2cnn(C)c2)CC1	-22.4
O=C(NCc1ccncc1)Nc1cc(C(F)(F)F)c[nH]c1=O	-9.86
O=C(NCCCNc1ccc(C(F)(F)F)cn1)c1ccccc1	-6.07
NC(=O)C1CCN(C(=O)NCc2cccnc2OC2CCCC2)C1 (configuration not stated)	-7.12
NC(=O)COc1cccc(CN2CCc3cncnc3C2)c1	-12.9
Cn1ccnc1CN1CCCN(Cc2noc(C3CC3)n2)CC1	-3.33
CCOc1ccnc(N2CCN(C(=O)c3c(CC)noc3C)CC2)n1	-5.43
CNC(=O)CCNC(=O)c1cc(C)n(-c2cccc(OC)c2)c1C	-10.2
CN(Cc1noc(C2CC2)n1)C1CCN(CCc2cnn(C)c2)C1 (configuration not stated)	-0.222
O=C(Cc1csc(-c2ccco2)n1)N1CCCC1Cn1cccn1 (configuration not stated)	-11.2
CCN(Cc1nc2c(cnn2C)c(=O)[nH]1)c1cccc(C)c1	-7.09

Compound	cytotoxicity at 10 µM [%]
COc1ccc(COCC(O)CNC(=O)Cc2ccc(C)cc2)cc1 (configuration not stated)	-5.62
CCN1CCC(NC(=O)CN2CCCC2Cn2cc(C)cn2)CC1 (configuration not stated)	-8.84
CCn1c(C(=O)N2CCN(C(=O)NC(C)C)CC2)cc2ccccc21	-1.94
CCc1ccccc1-n1cc(O)c(C(=O)N2CCCCC2)n1	0.495
Cc1ccc(-c2nc(CNCCn3cccn3)cs2)o1	-5.9
N#CC1(C(=O)N2CCN(Cc3ccon3)CC2)CCC1	-5.97
COc1ccc(C2=CCN(C(=O)CN(C)CC(N)=O)CC2)cc1	-9.19
Cc1ccc(CNC(=O)CCSCc2csc(C)n2)cn1	-10
Cc1ccc(N2CCCN(C(=O)c3c(C)oc(C)c3C)CC2)nn1	5.46
Cc1ccc(NC2CCN(C(=O)c3n[nH]c4ccccc34)CC2)nn1	2.96
O=C(NCCCn1cncn1)NCC(c1ccco1)N1CCCCC1 (configuration not stated)	0.987
Cc1cnn(CC2CCCCN2C(=O)c2ccc3nnc(C)n3c2)c1 (configuration not stated)	7.87
COc1cc(CN(C)[C@@H]2COC[C@H]2c2ccc(F)cc2)cc(OC)c1	7.67
NCC(=O)N1CCCC1c1n[nH]cc1-c1ccccc1F (configuration not stated)	2.37
CCc1nc(CNC(C)c2cccc(N3CCCC3=O)c2)cs1 (configuration not stated)	7.28
CO[C@H]1CCN(S(=O)(=O)c2cn(C)cn2)[C@H]1Cc1cnn(C)c1	2.63
Cc1ccc2c(c1)C1(CCN(C(=O)C3CC3)CC1)CC2N1CCOCC1 (configuration not stated)	-128
COc1ccc(F)cc1C(=O)N1C[C@@H]2CC[C@H]1CN(c1ncccn1)C2	4.24
Cc1nc[nH]c1CN1C[C@H]2CC[C@@H](C1)N(C(=O)c1cnn(C)c1)C2	2.42
COCC1N(S(=O)(=O)c2cn(C)cn2)C2CCC1(O)CC2 (configuration not stated)	-2.04
